Substrate: O=C(CNC(=O)OCc1ccccc1)Oc1ccc([N+](=O)[O-])cc1
Assay: Michaelis constant against papain
Conditions: Carica papaya
Outline: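 Papain activated 45 min at 25 °C in 50 mM phosphate pH 6.2 with 1 mM EDTA and 0.25 mM cysteine, made fresh daily. N-Cbz-Gly p-nitrophenyl ester hydrolysis at 25 °C read at 340 nm (Δε 6000 M⁻¹ cm⁻¹), corrected for nonenzymic hydrolysis. Compounds in acetonitrile or DMF, final <2.5% v/v. Reversible Ki by Lineweaver–Burk; irreversible Ki and k2 by Kitz–Wilson.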

B1: Papain (Carica papaya), P00784 (protein)
chain: MAMIPSISKLLFVAICLFVYMGLSFGDFSIVGYSQNDLTSTERLIQLFESWMLKHNKIYKNIDEKIYRFEIFKDNLKYIDETNKKNNSYWLGLNVFADMSNDEFKEKYTGSIAGNYTTTELSYEEVLNDGDVNIPEYVDWRQKGAVTPVKNQGSCGSCWAFSAVVTIEGIIKIRTGNLNEYSEQELLDCDRRSYGCNGGYPWSALQLVAQYGIHYRNTYPYEGVQRYCRSREKGPYAAKTDGVRQVQPYNEGALLYSIANQPVSVVLEAAGKDFQLYRGGIFVGPCGNKVDHAVAAVGYGPNYILIKNSWGTGWGENGYIRIKRGTGNSYGVCGLYTSSFYPVKN
- Km: 10.3 µM
